A short description of series [1]: melting temperature; fluorescence melt of hairpins on a sequencing array, two-state fit, raised by 9.35 °C to match UV melts. To be noted: sodium 0.088 M. The procedure, abridged: (§1)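 Library hairpins on a sequenced MiSeq flow cell carried annealed Cy3 and quencher oligos, and their Cy3 fluorescence was imaged in 50 mM Na-HEPES pH 8.0 with 25 mM NaCl, in 2.5 °C steps up to 60 °C. Signals were normalised to Cy3 before quenching and to control constructs. Melting temperature and folding enthalpy were obtained from bootstrapped two-state fits, combined by inverse-variance weighting across four replicates, and the fitted temperatures were then raised by 9.35 °C to match UV melts.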

Series [2] in a line: folding enthalpy; higher = less favourable; fluorescence melt of hairpins on a sequencing array, two-state fit. The following applies: sodium 0.088 M. The procedure, abridged: as §1

Consider GTAGTGGGAAACCACCAC ((.((((....)))).)), for which, in series [1], the Tm worked out at 33.5 °C. The folding enthalpy in series [2] was -16.3 kcal/mol.
GTAGTGGGAAACTACTGC (.(((.(....).))).): the Tm in series [1] was determined as 46 °C. In addition, in series [2], the folding enthalpy was -28.8 kcal/mol.
As for GTAGTTGGAAACAACTAC (((((((....))))))), the Tm in series [1] is 56.1 °C. Besides, in series [2], the folding enthalpy was -43.5 kcal/mol.
With GTAGTTGGAAACAGCTAC ((((.((....)).)))), the Tm in series [1] amounted to 42.9 °C. Further, in series [2], the folding enthalpy is -29.4 kcal/mol.
As to GTATAACCGAAAGGTTAC (((..(((....)))))), in series [1], the Tm was 31.8 °C. For the same sequence, in series [2], the folding enthalpy is -11.4 kcal/mol.
As for GTATAACGAAAGTTCTAC (((.(((....))).))), the Tm in series [1] stood at 31.1 °C. Further, in series [2], the folding enthalpy was -20 kcal/mol.
Turning to GTATAAGGAAACTTATGC (.(((((....))))).), the Tm in series [1] amounted to 31.6 °C. Moreover, the folding enthalpy in series [2] was -18.5 kcal/mol.
Turning to GTATACGAAAGTAGATAC ((((((....)))..))), the Tm in series [1] is 24.9 °C. The folding enthalpy in series [2] was -10.1 kcal/mol.
Consider GTATACGAAAGTATCTAC ((((((....)))..))), for which, in series [1], the Tm was determined as 32.5 °C. The folding enthalpy in series [2] is -18.6 kcal/mol.
Taken in the same sequence, the figures for GTATACGAAAGTATGTAC ((((((....)))..))) were 30.6 °C and -12.4 kcal/mol.
With GTATCACGAAAGTGTTAC (((.(((....))).))), the Tm in series [1] is 42.3 °C. In addition, in series [2], the folding enthalpy is -25.8 kcal/mol.
GTATCAGGAAACTGATAC (((((((....))))))): the Tm in series [1] amounted to 54.6 °C. The folding enthalpy in series [2] is -39.3 kcal/mol.
As for GTATCCCGAAAGGGTAC (((.(((....)))))), in series [1], the Tm was 49 °C. For the same sequence, the folding enthalpy in series [2] was -17.9 kcal/mol.
GTATCCGAAAGGAATAC ((((((....))).))): the Tm in series [1] came to 40.4 °C. Further, the folding enthalpy in series [2] is -23.2 kcal/mol.
In the case of GTATCCGAAAGGAGATAC ((((((....)))..))), the Tm in series [1] was 34.3 °C. For the same sequence, the folding enthalpy in series [2] was -15.2 kcal/mol.
Take GTATCGCGAAAGCGCTAC (((.(((....))).))): the Tm in series [1] was found to be 47.9 °C. Besides, the folding enthalpy in series [2] was -18.4 kcal/mol.
With GTATCGGGAAACCGACAC ((.((((....)))).)), the Tm in series [1] is 39.3 °C. In series [2], the folding enthalpy is -19.5 kcal/mol.
As for GTATCGGGAAACCGATGC (.(((((....))))).), the Tm in series [1] worked out at 53.3 °C. In series [2], the folding enthalpy was -22.2 kcal/mol.
In the case of GTATCGGGAAACTGGTAC (((.(.(....).).))), the Tm in series [1] came out at 32.3 °C. Moreover, the folding enthalpy in series [2] is -17.8 kcal/mol.
Take GTATCTCGAAAGAGTAC (((.(((....)))))): in series [1], the Tm was 39.7 °C. For the same sequence, the folding enthalpy in series [2] was -23.5 kcal/mol.
Taken in the same sequence, the figures for GTATCTGGAAACAGGTAC (((.(((....))).))) were 42.7 °C and -36.2 kcal/mol.
On to GTATGAGAAATCATAC ((((((....)))))), for which the Tm in series [1] stood at 44.4 °C. For the same sequence, the folding enthalpy in series [2] is -31.4 kcal/mol.
For GTATGAGGAAACTCACAC ((.((((....)))).)), in that order: 29.4 °C and -14.5 kcal/mol.
For the sequence GTATGAGGAAACTTATAC ((((.((....)).)))), the Tm in series [1] worked out at 31.2 °C. In addition, in series [2], the folding enthalpy was -25.7 kcal/mol.
On to GTATGCACGAAAGTGTAC (((..(((....)))))), for which, in series [1], the Tm is 31.1 °C. The folding enthalpy in series [2] is -9.37 kcal/mol.
With GTATGCGAAAGCACCTAC ((((((....)))..))), in series [1], the Tm was found to be 22.1 °C. Also, the folding enthalpy in series [2] was -5.96 kcal/mol.
For GTATGCGAAAGCACTTAC ((((((....)))..))), the Tm in series [1] turned out to be 35.1 °C. Also, the folding enthalpy in series [2] is -13.1 kcal/mol.
Taken in the same sequence, the figures for GTATGCGAAAGCATAC ((((((....)))))) were 69.2 °C and -28.3 kcal/mol.
For GTATGCGAAAGCATATAC ((((((....)))..))), in that order: 42.2 °C and -11 kcal/mol.
On to GTATGCTCGAAAGAGTAC (((..(((....)))))), for which, in series [1], the Tm came to 26.7 °C. Besides, in series [2], the folding enthalpy was -10.5 kcal/mol.
As to GTATGGGGAAACCTATAC ((((.((....)).)))), in series [1], the Tm came to 38.4 °C. In series [2], the folding enthalpy was -30.3 kcal/mol.
Consider GTATGTGGAAACATATAC ((((.((....)).)))), for which, in series [1], the Tm was 37.2 °C. Moreover, the folding enthalpy in series [2] is -23.1 kcal/mol.
In the case of GTATTACGAAAGTATTAC (((.(((....))).))), the Tm in series [1] came out at 34.8 °C. For the same sequence, in series [2], the folding enthalpy was -28.4 kcal/mol.
Regarding GTATTAGGAAACTAATAC (((((((....))))))), the Tm in series [1] stood at 46.3 °C. For the same sequence, the folding enthalpy in series [2] was -38 kcal/mol.
Turning to GTATTCCGAAAGGATAC (((.(((....)))))), the Tm in series [1] is 38.9 °C. Further, the folding enthalpy in series [2] was -19.7 kcal/mol.
Taken in the same sequence, the figures for GTATTCGAAAGAATAC ((((((....)))))) were 54.6 °C and -35.7 kcal/mol.
